Results reported in ChEMBL document CHEMBL1139068, “Amino acid-based enantiomerically pure 3-substituted 1,4-benzodiazepin-2-ones: a new class of anti-ischemic agents” (2007).

Key:
[1] = Antiischemic activity in forebrain neurons assessed as viable cells at 100 uM after 20 mins; assay type: functional; conditions: Homo sapiens, Neuron, read-out: Activity
Procedure, shortened: (§1)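 Isolated forebrain neurons at 1×10^6 cells/100 µl pretreated with compound (100 µM) 20 min at 37 °C, then exposed to equal volume of H2O2 (300 µM) 1 h at 37 °C; untreated cells held 1 h 20 min. Cells washed twice in cold PBS, stained FITC-Annexin V/propidium iodide 15 min at room temperature in dark. 10,000 cells read by flow cytometry (ex 488 nm; em 530, 670 nm); quadrant percentages.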

[2] = Antiischemic activity in forebrain neurons assessed as necrotic neuronal population at 100 uM after 20 mins; assay type: functional, Homo sapiens, Neuron; procedure, shortened: as §1
[3] = Antiischemic activity in forebrain neurons assessed as necrotic and delayed apoptotic neuronal population at 100 uM after 20 mins; assay type: functional, Homo sapiens, Neuron; procedure, shortened: as §1
[4] = Antiischemic activity in forebrain neurons assessed as apoptotic neuronal population at 100 uM after 20 mins; assay type: functional, Homo sapiens, Neuron; procedure, shortened: as §1

SMILES | viability at 100 µM [1] [%] | Activity [2] [%] | Activity [3] [%] | Activity [4] [%]
COC(=O)C[C@@H]1NCc2ccccc2NC1=O | 65.2 | 4.73 | 4.28 | 25.75
CSCC[C@@H]1NCc2ccccc2NC1=O | 82.7 | 4.73 | 3.5 | 9.08
O=C1Nc2ccccc2CN2CCC[C@@H]12 | 66.2 | 5.51 | 5.04 | 23.27
O=C1Nc2ccccc2CN[C@H]1Cc1ccc(OCc2ccccc2)cc1 | 66.5 | 4.99 | 4.83 | 23.63
O=C1Nc2ccccc2CN[C@@H]1Cc1c[nH]c2ccccc12 | 75 | 0.5 | 3.47 | 21.06
O=C1Nc2ccccc2CN[C@H]1Cc1ccccc1 | 70.1 | 2.07 | 1.21 | 25.58
O=C1Nc2ccccc2CN2CCC[C@H]12 | 84.5 | 0.64 | 3.1 | 11.72
O=C1Nc2ccccc2CN2C[C@@H](O)C[C@@H]12 | 87.5 | 5.68 | 3.08 | 3.79
O=C1Nc2ccccc2CN[C@H]1Cc1c[nH]c2ccccc12 | 61.3 | 4.33 | 3.55 | 30.86
NC(=O)CC[C@@H]1NCc2ccccc2NC1=O | 67.2 | 4.75 | 3.12 | 24.93
O=C1Nc2ccccc2CN[C@H]1CSCc1ccccc1 | 64.4 | 5.05 | 4.58 | 26.01
C[C@H]1NCc2ccccc2NC1=O | 69 | 0.98 | 3.2 | 26.85
O=C1Nc2ccccc2CN2C(=O)CC[C@@H]12 | 66.1 | 5.56 | 3.75 | 24.62
CSCC[C@H]1NCc2ccccc2NC1=O | 77.8 | 0.52 | 3.98 | 16.96
C[C@@H]1NCc2ccccc2NC1=O | 60.4 | 5.35 | 4.8 | 29.47
O=C1Nc2ccccc2CN[C@@H]1Cc1ccccc1 | 79 | 0.68 | 0.68 | 17.26
